Measured values taken from paper PMC10091778 (Drug Development Research, 2022).

Assays:
[1] = tested on: 4T1 murine triple negative breast cancer cells; assay: Resazurin cell viability assay on 4T1 cells; format: cell-based; details: Mus musculus, 4T1, 72 h, read-out: IC50 4T1
How it was run: (§1)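 Cells were seeded in 96-well plates (4T1 10,000, A549 10,000, HL-60 20,000 per well), with adherent lines settling overnight. Test compound came from a 10 mM DMSO stock, serially diluted in medium to 1.56–50 µM (some 39 nM–12.5 µM), for 72 h; three biological replicates. Resazurin (0.15 mg/ml stock, 20 µl per 100 µl) ran 2 h at 37 °C, read at 530/580 nm. Viability was set against untreated and blank wells; IC50 from curves.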

[2] = tested on: HL‐60 human acute promyelocytic leukemia cells; assay: Resazurin cell viability assay on HL-60 cells; format: cell-based; details: HL-60, 72 h, read-out: IC50 HL‐60
How it was run: as §1

[3] = tested on: 4T1, A549, and HL‐60 cells; format: cell-based; details: resazurin assay, 72 h, up to 50 µM, three cancer cell lines
How it was run: as §1

[4] = tested on: HL‐60 cells; assay: Annexin V / propidium iodide flow cytometry; format: cell-based, human; details: 6 µM, 24 h; for Late apoptotic cells (AnnV+/PI+) / Living cells (AnnV−/PI−) / Early apoptotic cells (AnnV+/PI−) / Necrotic cells (AnnV−/PI+): mean ± SD; for Late apoptotic cells (AnnV+/PI+): untreated 9.5 ± 2.7%; for Living cells (AnnV−/PI−): untreated 85 ± 3.9%; for Early apoptotic cells (AnnV+/PI−): untreated 1.9 ± 0.5%; for Necrotic cells (AnnV−/PI+): untreated 3.6 ± 1.6%
How it was run: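 HL-60 cells (100,000) were treated for 24 h at 1, 3 or 6 µM, then resuspended in Annexin V binding buffer (0.01 M HEPES, 0.14 M NaCl, 2.5 mM CaCl2). Annexin V-Alexa 488 was added for 15 min in the dark at room temperature, then PI (10 µg/ml). Quadrant percentages were taken by flow cytometry; three biological replicates, mean ± SD; two-tailed t test against untreated.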

[5] = tested on: HL‐60 cells; assay: Cell cycle analysis by flow cytometry; format: cell-based, human; details: 72 h; for Cells in G2/M phase: untreated 17.3 ± 1.7%
[6] = tested on: colorectal cancer cell line HCT‐116; details: read-out: IC50 HCT‐116; antiproliferative; ref Han et al., 2022; cited from earlier work
[7] = tested on: HL‐60 cells; assay: Sub-G1 DNA fragmentation analysis by flow cytometry; format: cell-based, human; details: 6 µM, 72 h; mean ± SD; untreated 11.7 ± 1.2%
[8] = tested on: HL‐60 cells; assay: Mitochondrial membrane depolarization by JC-1 staining; format: cell-based, human; details: 16 h, untreated 7.6 ± 0.6%; for Cells with green JC‐1 accumulation (depolarized MMP): 3 µM; for Cells with green JC‐1 monomers (depolarized MMP): 6 µM

| Compound | IC50 [1] | IC50 [2] | Cytotoxic / antiproliferative activity in words [3] | further results |
| --- | --- | --- | --- | --- |
| COc1ccc2[nH]c(C(=O)Nc3cccc(-c4nc(N)[nH]c4C(C)=O)c3)cc2c1 [Compound 26, N‐(3‐(5‐acetyl‐2‐amino‐1H‐imidazol‐4‐yl)phenyl)‐5‐methoxy‐1H‐indole‐2‐carboxamide] | 35 µM | 24.8 µM | – | – |
| CCOC(=O)c1[nH]c(N)nc1-c1cccc(NC(=O)c2cc3cc(F)ccc3[nH]2)c1 [Compound 31, Ethyl 2‐amino‐4‐(3‐(5‐fluoro‐1H‐indole‐2‐carboxamido)phenyl)‐1H‐imidazole‐5‐carboxylate] | 14.4 µM | 10 µM | – | – |
| CCOC(=O)c1[nH]c(N)nc1-c1cccc(NC(=O)c2cc3cc(OC)ccc3[nH]2)c1 [Compound 24, Ethyl 2‐amino‐4‐(3‐(5‐methoxy‐1H‐indole‐2‐carboxamido)phenyl)‐1H‐imidazole‐5‐carboxylate] | 12.6 µM | 7.57 µM | low antiproliferative activity | – |
| Nc1nc(-c2cccc(NC(=O)c3cc(Br)c[nH]3)c2)c(C(=O)c2ccccc2)[nH]1 [Compound 21, N‐(3‐(2‐amino‐5‐benzoyl‐1H‐imidazol‐4‐yl)phenyl)‐4‐bromo‐1H‐pyrrole‐2‐carboxamide] | – | – | completely inactive | – |
| CCOC(=O)c1[nH]c(N)nc1-c1cccc(NC(=O)c2cc3ccccc3[nH]2)c1 [Compound 16, Ethyl 4‐(3‐(1H‐indole‐2‐carboxamido)phenyl)−2‐amino‐1H‐imidazole‐5‐carboxylate] | 19.3 µM | 14.4 µM | – | – |
| Hemimycalin C | – | – | – | IC50 [6]: 18.6 µM |
| Hemimycalin E | – | – | – | IC50 [6]: 8.6 µM |
| Hemimycalin D | – | – | – | IC50 [6]: 17.1 µM |
| Nc1nc(-c2cccc(NC(=O)c3ccc4ccccc4n3)c2)c(C(=O)c2ccccc2)[nH]1 [Compound 19, N‐(3‐(2‐amino‐5‐benzoyl‐1H‐imidazol‐4‐yl)phenyl)quinoline‐2‐carboxamide] | – | – | completely inactive | – |

Further lines, with some results ahead:

| IC50 [1] | IC50 [2] | Compound | Cytotoxic / antiproliferative activity in words [3] | further results |
| --- | --- | --- | --- | --- |
| 11 µM | 6.77 µM | Nc1nc(-c2ccc(NC(=O)c3cc4cc(Br)ccc4[nH]3)cc2)c(C(=O)c2ccccc2)[nH]1 [Compound 35, N‐(4‐(2‐amino‐5‐benzoyl‐1H‐imidazol‐4‐yl)phenyl)‐5‐bromo‐1H‐indole‐2‐carboxamide] | hampered the viability of all three tested cell lines | AnnexinV translocation, in words [4]: did not influenced AnnexinV translocation significantly; Cells in G2/M phase ([5]; 1 µM): 20.8 ± 0.4%; Effect on cell cycle distribution, in words [5]: significantly disturbed cell cycle distribution |
| 17.1 µM | 5.81 µM | CCOC(=O)c1[nH]c(N)nc1-c1cccc(NC(=O)c2ccc3cccc(O)c3n2)c1 [Compound 17, Ethyl 2‐amino‐4‐(3‐(8‐hydroxyquinoline‐2‐carboxamido)phenyl)−1H‐imidazole‐5‐carboxylate] | low antiproliferative activity | – |
| 30.7 µM | 24.8 µM | Nc1nc(-c2cccc(NC(=O)c3ccccn3)c2)c(C(=O)c2ccccc2)[nH]1 [Compound 20, N‐(3‐(2‐amino‐5‐benzoyl‐1H‐imidazol‐4‐yl)phenyl)picolinamide] | – | – |
| 11.5 µM | 6.44 µM | Nc1nc(-c2cc(Cl)cc(NC(=O)c3cc4cc(Br)ccc4[nH]3)c2)c(C(=O)c2ccccc2)[nH]1 [Compound 33, N‐(3‐(2‐amino‐5‐benzoyl‐1H‐imidazol‐4‐yl)‐5‐chlorophenyl)‐5‐bromo‐1H‐indole‐2‐carboxamide] | hampered the viability of all three tested cell lines | Late apoptotic cells (AnnV+/PI+) [4]: 15.6 ± 1.8%; Living cells (AnnV−/PI−) [4]: 79.1 ± 1.9%; Cells in G0/G1 phase ([5]; 6 µM, control 64.3 ± 1.9%): 74.1 ± 1.4%; Concentrations at which arrest in G0/G1 phase occurred [5]: 3 to 6 µM; Effect on cell cycle distribution, in words [5]: significantly disturbed cell cycle distribution |
| 25.3 µM | 25 µM | CC(=O)c1[nH]c(N)nc1-c1cccc(NC(=O)c2cc3cc(F)ccc3[nH]2)c1 [Compound 30, N‐(3‐(5‐acetyl‐2‐amino‐1H‐imidazol‐4‐yl)phenyl)‐5‐fluoro‐1H‐indole‐2‐carboxamide] | – | – |
| 27 µM | 24.3 µM | Cc1ccc(NC(=O)c2cc3cc(Br)ccc3[nH]2)cc1-c1nc(N)[nH]c1C(=O)c1ccccc1 [Compound 34, N‐(3‐(2‐amino‐5‐benzoyl‐1H‐imidazol‐4‐yl)‐4‐methylphenyl)‐5‐bromo‐1H‐indole‐2‐carboxamide] | – | – |
| 13.9 µM | 8.95 µM | Nc1nc(-c2cccc(NC(=O)c3ccc4cccc(O)c4n3)c2)c(C(=O)c2ccccc2)[nH]1 [Compound 18, N‐(3‐(2‐amino‐5‐benzoyl‐1H‐imidazol‐4‐yl)phenyl)−8‐hydroxyquinoline‐2‐carboxamide] | low antiproliferative activity | – |
| 13 µM | 2.91 µM | Nc1nc(-c2cccc(NC(=O)c3cc4cc(Br)ccc4[nH]3)c2)c(C(=O)c2ccccc2)[nH]1 [Compound 28, N‐(3‐(2‐amino‐5‐benzoyl‐1H‐imidazol‐4‐yl)phenyl)‐5‐bromo‐1H‐indole‐2‐carboxamide] | hampered the viability of all three tested cell lines | Early apoptotic cells (AnnV+/PI−) [4]: 23.4 ± 1%; Necrotic cells (AnnV−/PI+) [4]: 2.1 ± 0.4%; Late apoptotic cells (AnnV+/PI+) [4]: 43.4 ± 1.2%; Living cells (AnnV−/PI−) [4]: 31.1 ± 0.8%; DNA fragmentation (sub‐G1 population) of HL‐60 cells [7]: 56.5 ± 2.8%; Cells in G2/M phase ([5]; 3 µM): 21.0 ± 0.5%; Effect on cell cycle distribution, in words [5]: significantly disturbed cell cycle distribution; Cells with green JC‐1 accumulation (depolarized MMP) [8]: 10.4 ± 0.2%; Cells with green JC‐1 monomers (depolarized MMP) [8]: 50.3 ± 0.7% |
| 12.4 µM | 7.82 µM | Nc1nc(-c2cc(NC(=O)c3cc4cc(Br)ccc4[nH]3)ccc2Cl)c(C(=O)c2ccccc2)[nH]1 [Compound 32, N‐(3‐(2‐amino‐5‐benzoyl‐1H‐imidazol‐4‐yl)‐4‐chlorophenyl)‐5‐bromo‐1H‐indole‐2‐carboxamide] | hampered the viability of all three tested cell lines | Late apoptotic cells (AnnV+/PI+) [4]: 11.7 ± 2.6%; Living cells (AnnV−/PI−) [4]: 78.9 ± 1.6%; Concentrations at which arrest in G0/G1 phase occurred [5]: 1 to 6 µM; Effect on cell cycle distribution, in words [5]: significantly disturbed cell cycle distribution |
| 11.7 µM | 3.12 µM | COc1ccc2[nH]c(C(=O)Nc3cccc(-c4nc(N)[nH]c4C(=O)c4ccccc4)c3)cc2c1 [Compound 27, N‐(3‐(2‐amino‐5‐benzoyl‐1H‐imidazol‐4‐yl)phenyl)‐5‐methoxy‐1H‐indole‐2‐carboxamide] | hampered the viability of all three tested cell lines | Early apoptotic cells (AnnV+/PI−) [4]: 16.1 ± 0.6%; Necrotic cells (AnnV−/PI+) [4]: 2.5 ± 0.3%; Late apoptotic cells (AnnV+/PI+) [4]: 50.7 ± 0.9%; Living cells (AnnV−/PI−) [4]: 30.5 ± 0.7%; DNA fragmentation (sub‐G1 population) of HL‐60 cells [7]: 53.8 ± 7.3%; Cells with green JC‐1 accumulation (depolarized MMP) [8]: 13.3 ± 1.1%; Cells with green JC‐1 monomers (depolarized MMP) [8]: 42.4 ± 0.8% |
| 9.05 µM | 5.21 µM | Nc1nc(-c2cccc(NC(=O)c3cc4cc(F)ccc4[nH]3)c2)c(C(=O)c2ccccc2)[nH]1 [Compound 23, N‐(3‐(2‐amino‐5‐benzoyl‐1H‐imidazol‐4‐yl)phenyl)‐5‐fluoro‐1H‐indole‐2‐carboxamide] | hampered the viability of all three tested cell lines | Early apoptotic cells (AnnV+/PI−) [4]: 3.2 ± 0.7%; Late apoptotic cells (AnnV+/PI+) [4]: 15.5 ± 3.9%; Living cells (AnnV−/PI−) [4]: 76.8 ± 3.5%; DNA fragmentation (sub‐G1 population) of HL‐60 cells [7]: 22.9 ± 1.2%; Cells in G2/M phase ([5]; 3 µM): 22.4 ± 1.6%; Cells in G2/M phase ([5]; 6 µM): 39.2 ± 3.1%; Effect on cell cycle distribution, in words [5]: significantly disturbed cell cycle distribution; Cells with green JC‐1 accumulation (depolarized MMP) [8]: 9.1 ± 0.2%; Cells with green JC‐1 monomers (depolarized MMP) [8]: 13.4 ± 0.8% |
| – | 6.9 µM | Nc1nc(-c2cccc(NC(=O)c3ccc[nH]3)c2)c(C(=O)c2ccccc2)[nH]1 [Compound 22, N‐(3‐(2‐amino‐5‐benzoyl‐1H‐imidazol‐4‐yl)phenyl)‐1H‐pyrrole‐2‐carboxamide] | low antiproliferative activity | – |
| – | 6.34 µM | Nc1nc(-c2cccc(NC(=O)c3cc4ccccc4[nH]3)c2)c(C(=O)c2ccccc2)[nH]1 [Compound 25, N‐(3‐(2‐amino‐5‐benzoyl‐1H‐imidazol‐4‐yl)phenyl)‐1H‐indole‐2‐carboxamide] | low antiproliferative activity | – |
